pKi: −log10 of the molar value. Active and inactive are the calls of the source. The rule behind the calls is not given here.

The test system of data set [1] is Muscle tissue. Kind of data set: Biodistribution in ICR mouse muscle at 925 KBq, iv after 30 mins by gamma counting. Type of data set: ADME, organism-based. The settings on record: in vivo, 0.5 h. The method, boiled down:
(§1)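 The ¹⁸F tracer was given iv to normal ICR mice (n = 6 per time point). Animals were killed by cardiac excision under isoflurane at 2 or 30 min. Organs were removed, weighed and γ-counted. %dose/g was calculated against counts of a 100-fold diluted aliquot of the injectate (1% of initial dose), counted at the same time.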

Data set [2] concerns Liver. Kind of data set: Biodistribution in ICR mouse liver at 925 KBq, iv after 30 mins by gamma counting. Type of data set: ADME, organism-based. The note with it: in vivo, 0.5 h. Summed up: as §1
The test system of data set [3] is Blood. Kind of data set: Biodistribution in ICR mouse blood at 925 KBq, iv after 30 mins by gamma counting. The note with it: in vivo, 0.5 h. Type of data set: ADME, organism-based. The method, boiled down: as §1
The subject of data set [4] is Liver. As to the kind of experiment: Biodistribution in ICR mouse liver at 925 KBq, iv after 2 mins by gamma counting. Type of data set: ADME, organism-based. The note with it: in vivo. The method, boiled down: as §1
Data set [5] deals with Bone. Kind of data set: Biodistribution in ICR mouse bone at 925 KBq, iv after 30 mins by gamma counting. Type of data set: ADME, organism-based, Bone element. The note with it: in vivo, 0.5 h. Summed up: as §1
Data set [6] has as its system Brain. As to the kind of experiment: Biodistribution in ICR mouse brain at 925 KBq, iv after 30 mins by gamma counting. Type of data set: ADME, organism-based. The settings on record: in vivo, 0.5 h. The method, boiled down:
as §1

Data set [7] concerns Bone. As to the kind of experiment: Biodistribution in ICR mouse bone at 925 KBq, iv after 2 mins by gamma counting. Type of data set: ADME, organism-based, Bone element. The settings on record: in vivo. Summed up: as §1
In data set [8] the test system is Kidney. Kind of data set: Biodistribution in ICR mouse kidney at 925 KBq, iv after 30 mins by gamma counting. Type of data set: ADME, organism-based. The note with it: in vivo, 0.5 h. Summed up:
as §1

For data set [9], the system named is Brain. Kind of data set: Biodistribution in ICR mouse brain at 925 KBq, iv after 2 mins by gamma counting. The settings on record: in vivo. Type of data set: ADME, organism-based. The method, boiled down: as §1
In data set [10] the test system is Muscle tissue. Kind of data set: Biodistribution in ICR mouse muscle at 925 KBq, iv after 2 mins by gamma counting. Type of data set: ADME, organism-based. The settings on record: in vivo. The method, boiled down:
as §1

Data set [11] has as its system Kidney. As to the kind of experiment: Biodistribution in ICR mouse kidney at 925 KBq, iv after 2 mins by gamma counting. Type of data set: ADME, organism-based. The note with it: in vivo. Summed up:
as §1

Data set [12] deals with Blood. As to the kind of experiment: Biodistribution in ICR mouse blood at 925 KBq, iv after 2 mins by gamma counting. Type of data set: ADME, organism-based. The settings on record: in vivo. The method, boiled down:
as §1

The target in data set [13] is T1, Amyloid-beta precursor protein (Homo sapiens, UniProt P05067). Kind of data set: Displacement of [18F]-amyvid from amyloid-beta aggregates in alzheimer's disease patient brain homogenates after 1 hr. Type of data set: tissue-based. The method, boiled down: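 Competition binding in post-mortem AD brain tissue homogenates against [¹⁸F]5 bound to Aβ aggregates. Results are expressed as inhibition constants (Ki, nM).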

Data set [14] deals with T1, Amyloid-beta precursor protein. Kind of data set: Binding affinity to amyloid-beta plaque in parenchymal region of alzheimer's disease patient brain after 1 hr. The note with it: tested as the 18F-labelled form. Summed up:
(§2)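 Post-mortem occipital sections (20 μm) from frozen brains of confirmed CAA, AD and control subjects. The ¹⁸F-labelled tracer was applied in 40% ethanol for 1 h. Sections were washed twice for 2 min in saturated Li₂CO₃/40% ethanol, once for 2 min in 40% ethanol, then rinsed 30 s in water. Dried sections were exposed to film for 12−18 h and the images digitized.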

Data set [15] shares this target. As to the kind of experiment: Binding affinity to amyloid-beta plaque in parenchymal region of normal human brain after 1 hr. Type of data set: tissue-based. The note with it: tested as the 18F-labelled form. Summed up:
as §2

Data set [16] shares this target. As to the kind of experiment: Binding affinity to amyloid-beta plaque in cerebral blood vessels of alzheimer's disease patient cerebral amyloid angiopathy region of brain after 1 hr. The settings on record: tested as the 18F-labelled form. Type of data set: tissue-based. The method, boiled down: as §2
Data set [17] has the same target. Kind of data set: Binding affinity to amyloid-beta plaque in cerebral blood vessels of normal human cerebral amyloid angiopathy region of brain after 1 hr. Type of data set: tissue-based. The settings on record: tested as the 18F-labelled form. The method, boiled down:
as §2

Data set [18] has the same target. As to the kind of experiment: Binding affinity to amyloid-beta plaque in cerebral blood vessels of alzheimer's disease patient cerebral amyloid angiopathy region of brain after 1 hr by autoradiography. Type of data set: tissue-based. The settings on record: tested as the 18F-labelled form. The method, boiled down: as §2
Data set [19] shares this target. As to the kind of experiment: Binding affinity to amyloid-beta plaque in cerebral blood vessels of alzheimer's disease patient cerebral amyloid angiopathy region of brain after 1 hr by thioflavin S staining. Type of data set: tissue-based. The note with it: tested as the 18F-labelled form. The method, boiled down: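 Adjacent brain sections were fixed 1 h in 10% neutral buffered formalin. Staining was with 0.025% thioflavin S in 40% ethanol for 3−5 min, then differentiation in 50% ethanol. Sections were viewed by fluorescence microscopy.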

T1 sequence (P05067 whole entry): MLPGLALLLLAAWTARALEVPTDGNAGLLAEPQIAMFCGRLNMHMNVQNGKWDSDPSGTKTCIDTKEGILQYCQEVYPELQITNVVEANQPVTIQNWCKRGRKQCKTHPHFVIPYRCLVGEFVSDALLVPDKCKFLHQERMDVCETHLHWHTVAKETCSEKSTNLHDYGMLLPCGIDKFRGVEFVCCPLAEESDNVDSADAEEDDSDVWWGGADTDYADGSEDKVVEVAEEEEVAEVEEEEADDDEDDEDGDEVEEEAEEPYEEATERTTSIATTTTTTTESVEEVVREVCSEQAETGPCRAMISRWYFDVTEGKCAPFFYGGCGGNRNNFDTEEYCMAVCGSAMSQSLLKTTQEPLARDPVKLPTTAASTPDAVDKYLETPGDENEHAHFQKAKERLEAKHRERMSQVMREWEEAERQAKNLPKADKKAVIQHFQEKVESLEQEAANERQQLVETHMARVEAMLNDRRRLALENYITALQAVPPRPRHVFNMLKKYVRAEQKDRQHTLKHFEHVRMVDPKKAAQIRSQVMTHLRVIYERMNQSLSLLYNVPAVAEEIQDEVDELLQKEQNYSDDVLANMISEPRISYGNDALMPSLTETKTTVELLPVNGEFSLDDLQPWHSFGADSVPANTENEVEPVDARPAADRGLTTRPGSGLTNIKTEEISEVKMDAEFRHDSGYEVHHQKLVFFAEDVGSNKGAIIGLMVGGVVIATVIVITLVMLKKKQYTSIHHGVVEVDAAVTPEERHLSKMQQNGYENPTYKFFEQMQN

In the case of `CNc1ccc(/C=C/c2ccc(OCCOCCOCC[18F])nc2)cc1` [FLORBETAPIR F 18], the Drug uptake in the data set with Muscle tissue [1] is recorded as 1.78 % ID/g; in the data set on Liver [2], 12.9 % ID/g; with Blood [3], 2.8 % ID/g; in the data set with Liver [4], 21.5 % ID/g; in the data set with Bone [5], 1.22 % ID/g; in the data set with Brain [6], 1.59 % ID/g. Further, the Drug uptake was 1.43 % ID/g in the data set with Bone [7]; 6.31 % ID/g with Kidney [8]; 7.77 % ID/g in the data set with Brain [9]; 1.06 % ID/g in the data set with Muscle tissue [10]; 10.9 % ID/g in the data set with Kidney [11]; 3.14 % ID/g in the data set on Blood [12].
`CNc1ccc(/C=C/c2ccc(OCCOCCOCCOCCOCC(COCCOCCOCCOCCOc3ccc(/C=C/c4ccc(NC)cc4)cn3)OCC[18F])nc2)cc1`: the Drug uptake in the data set on Muscle tissue [1] came to 1.21 % ID/g; with Liver [2] it was 21.4 % ID/g; in the data set with Blood [3], 1.54 % ID/g; with Liver [4] it was 21.2 % ID/g; in the data set with Bone [5] it was 2.34 % ID/g; in the data set with Brain [6], 0.4 % ID/g. Further, the Drug uptake in the data set with Bone [7] stood at 1.3 % ID/g; in the data set on Kidney [8], 9.36 % ID/g; in the data set on Brain [9], 0.4 % ID/g; in the data set on Muscle tissue [10], 0.82 % ID/g; with Kidney [11] it was 8.13 % ID/g; with Blood [12], 4.77 % ID/g.
As to `CNc1ccc(-c2nc3ccc(O)cc3s2)cc1[18F]` [FLUTEMETAMOL F 18], the pKi in [13] is 9.13.
As for `CNc1ccc(/C=C/c2ccc(OCCOCCOCCOCCOCCOCCOCC(COCCOCCOCCOCCOCCOCCOc3ccc(/C=C/c4ccc(NC)cc4)cn3)OCCF)nc2)cc1`, the pKi in [13] is 8.41.
Regarding `CNc1ccc(/C=C/c2ccc(OCCOCCOCC[18F])cc2)cc1` [FLORBETABEN F18], the pKi in data set [13] is 8.65.
`CNc1ccc(/C=C/c2ccc(OCCOCCOCCOCCNC(=O)CN(CC(=O)NCCOCCOCCOCCOc3ccc(/C=C/c4ccc(NC)cc4)cn3)C(=O)COCCOCCOCCF)nc2)cc1` gave a pKi in [13] of 7.15.
Consider `CNc1ccc(/C=C/c2ccc(OCCOCCOCCOCCOCCOCC(COCCOCCOCCOCCOCCOc3ccc(/C=C/c4ccc(NC)cc4)cn3)OCC[18F])nc2)cc1`, for which the Drug uptake is on record as 1.62 % ID/g in the data set with Muscle tissue [1]; 20 % ID/g with Liver [2]; 1.32 % ID/g in the data set on Blood [3]; 33.5 % ID/g in the data set with Liver [4]; 1.8 % ID/g with Bone [5]; 0.34 % ID/g in the data set with Brain [6]. For the same molecule, the Drug uptake stood at 1.64 % ID/g with Bone [7]; 13.4 % ID/g in the data set on Kidney [8]; 0.4 % ID/g with Brain [9]; 1.3 % ID/g in the data set on Muscle tissue [10]; 14.9 % ID/g in the data set with Kidney [11]; 2.55 % ID/g with Blood [12].
On to `CNc1ccc(/C=C/c2ccc(OCCOCCOCCF)nc2)cc1`, for which the outcome in [14] and in data set [16] was Active. For the same molecule, the outcome in data set [15] and in data set [17] was inactive.
For the molecule `CNc1ccc(/C=C/c2ccc(OCCOCCOCCOCCOCC(COCCOCCOCCOCCOc3ccc(/C=C/c4ccc(NC)cc4)cn3)OCCF)nc2)cc1`, the outcome in data set [14], in data set [18], in [16] and in [19] was Active. The outcome in [15] and in data set [17] was inactive. The negative logarithm of the Ki (pKi) in [13] was 8.49.
In data set [13], `CNc1ccc(/C=C/c2ccc(OCCOCCOCCOCCn3cc(COCC(COCCOCCOCCF)(COCc4cn(CCOCCOCCOCCOc5ccc(/C=C/c6ccc(NC)cc6)cn5)nn4)COCc4cn(CCOCCOCCOCCOc5ccc(/C=C/c6ccc(NC)cc6)cn5)nn4)nn3)nc2)cc1` gave a pKi of 6.33.
Regarding `CN(C(=O)OC(C)(C)C)c1ccc(/C=C/c2ccc(OCCOCCOCCOCCOCC(COCCOCCOCCOCCOc3ccc(/C=C/c4ccc(N(C)C(=O)OC(C)(C)C)cc4)cn3)OCCF)nc2)cc1`, the pKi in data set [13] is < 6.00.
As to `CNc1ccc(/C=C/c2ccc(OCCOCCOCCOCCOCCOCCOCC(COCCOCCOCCOCCOCCOCCOc3ccc(/C=C/c4ccc(NC)cc4)cn3)OCC[18F])nc2)cc1`, the Drug uptake turned out to be 1.29 % ID/g in the data set on Muscle tissue [1]; 16 % ID/g with Liver [2]; 1.4 % ID/g in the data set on Blood [3]; 30.2 % ID/g in the data set on Liver [4]; 1.36 % ID/g with Bone [5]; 0.38 % ID/g in the data set with Brain [6]. For the same molecule, the Drug uptake in the data set on Bone [7] turned out to be 1.06 % ID/g; in the data set with Kidney [8] it was 11.7 % ID/g; in the data set with Brain [9], 0.29 % ID/g; in the data set on Muscle tissue [10], 0.65 % ID/g; with Kidney [11], 13.7 % ID/g; with Blood [12] it was 3.12 % ID/g.
The molecule `CNc1ccc(/C=C/c2ccc(OCCOCCOCCOCCOCCOCC(COCCOCCOCCOCCOCCOc3ccc(/C=C/c4ccc(NC)cc4)cn3)OCCF)nc2)cc1` had a negative logarithm of the Ki (pKi) in [13] of 8.11.

In general, pKi refers to the negative decadic logarithm of the Ki, by convention in mol/L. The low end stands for a high Ki, the high end for a low Ki.
